We go through 97 compounds from ChEMBL document CHEMBL4513216, “Probing the Open Global Health Chemical Diversity Library for Multistage-Active Starting Points for Next-Generation Antimalarials” (ACS Infect Dis, 2020).

A short description of this data set: Toxicity liver stage against HepG2, at 10uM. It counts as cell-based. Also noted: test concentration 10 uM, cell line HepG2-A16-CD81EGFP. Particulars: human, HepG2-A16-CD81EGFP cells; read-out: INHIBITION
The procedure, abridged:
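Uninfected HepG2-A16-CD81EGFP cells, 3 × 10^3 per well, 1536-well, plated on prespotted compound at 10 μM final, parasite-free screening media added to match infected plates; puromycin 10 μM positive, DMSO 0.5% negative; run in parallel with 48 h PbLuc assay at 37 °C, 5% CO2; viability by CellTiter-Glo luminescence, normalized to controls.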
With `CC(C)(C)n1ncc2c1NC(=O)CC2c1cccc(F)c1` (configuration not stated), the cytotoxicity at 10 µM is -8.81%.
Next, `OCCN1CCC(CNCc2ccc(Br)cc2)CC1`: -8.29%; `CC(C)(C)n1ncc2c1NC(=O)CSC2c1ccsc1` (configuration not stated): -2.34%.
Regarding `Cc1ccc(CN(C)Cc2nc3ccc(F)cc3[nH]2)cn1`, the cytotoxicity at 10 µM was -5.16%.
The value for `Cc1ccc(NC(=O)CN2CCC(OCC3CCCO3)CC2)c(C)c1` (configuration not stated) was -1.7%.
The value for `Cc1ccc(CN2C(=O)CCC2C(=O)Nc2cnn(C)c2)o1` (configuration not stated) was -3.72%; that for `Cc1ccccc1C(=O)N1C[C@@H]2CCN(c3cccnc3)C[C@@H]2C1` was -76.3%; that for `CC(C)(C)OC(=O)N1CCN(c2nnc(Br)s2)CC1` was 10.8%.
`CC(C)CNC(=O)c1nn(C)c(NC(=O)Cc2ccccc2)c1F`: the cytotoxicity at 10 µM is -3.22%.
Next, `O=C(NCCNc1ccc(Br)cn1)c1ccc(O)cc1`: 0.612%; `COc1ccc(Cc2c(O)nc(SC)n(-c3ccccc3)c2=O)cc1`: 1.76%; `CCn1nc(C)cc1C(=O)N1CCOc2cc(C)ccc21`: 10.5%.
As to `c1cnc2c(c1)nc1n2[C@@H](CNC2CCOCC2)COC1`, the cytotoxicity at 10 µM was -4.8%.
Turning to `CC(=O)N1CCOC(Cc2cccc(C(F)(F)F)c2)C1` (configuration not stated), the cytotoxicity at 10 µM was -6.64%.
The value for `CCc1ccc(O)c(C(=O)NC2CCN(C(=O)OC)CC2)c1` was 1.89%; that for `O=C(NCc1ccnc(OCC(F)(F)F)c1)NCC1COCCO1` (configuration not stated) was 1.81%.
The value for `O=C(c1ccc(O)nc1)N1CCC(Nc2cccnn2)CC1` was -8.83%.
With `c1cc(CN2Cc3nccn3CC(Cn3cncn3)C2)ccn1` (configuration not stated), the cytotoxicity at 10 µM is -134%.
On to `c1cnnc(N2CCCC2CNCc2nc3ccccc3o2)c1` (configuration not stated), for which the cytotoxicity at 10 µM was -10.9%.
The value for `Cn1cc(CN2C[C@H]3CN(c4cncnc4)C(=O)[C@H]3C2)cn1` was -0.0682%; that for `CCC(CC)C(=O)NCC1(NC(C)c2ccccc2)CCOCC1` (configuration not stated) was 14.7%; that for `NC(=O)CSCC(=O)NCC1CCCC1` was 3.15%.
Next, `Cc1nn(C)c(Cl)c1C1CCCN1Cc1nnc(C2CC2)o1` (configuration not stated): -6.18%; `CC(NC(=O)NCCCN1CCc2ccccc2C1)c1nncn1C` (configuration not stated): -2.6%; `CC(C(=O)NC1CC1)S(=O)(=O)c1cc2c(cc1Cl)OCCO2` (configuration not stated): -13.9%.
The value for `CNc1cc(C)nc(N2CCC3(CC2)[C@H](O)C[C@@H]3O)n1` was -17.5%.
On to `CCS(=O)(=O)N1CCCC(c2nc3ccccc3n2C(C)C)C1` (configuration not stated), for which the cytotoxicity at 10 µM was -6.11%.
Next, `CN(C)S(=O)(=O)c1ccc(-c2nc(C#N)c(NC(C)(C)C)o2)o1`: -12.3%; `CN(CCc1nccs1)C(=O)C1(C#N)CCCCC1`: 2.91%; `COCc1ncn2c1CN(C(=O)C1CC=CC1)CC2`: -5.09%.
For the compound `Cc1cccc2[nH]c(C3CCN(C(=O)c4cnc(O)cc4O)CC3)nc12`, the cytotoxicity at 10 µM was determined as 3.09%.
Next, `O=C(NC1CCN(c2ncccn2)CC1)c1cccc(-n2ccnc2)c1`: -1.17%.
As to `CC1c2ncc(COCC3CCOCC3)n2CCN1C(=O)c1ccoc1` (configuration not stated), the cytotoxicity at 10 µM was 7.01%.
Take `O=C(NCc1nncn1C1CC1)Nc1ccc(OC2CCC2)c(F)c1`: the cytotoxicity at 10 µM is -3.2%.
Consider `O=C(Nc1ccc(S(=O)(=O)Nc2c(F)cccc2F)cc1)N1CCCC1`, for which the cytotoxicity at 10 µM worked out at 5.66%.
In the case of `CN(C)C(=O)COC[C@@H]1CC[C@H]2[C@H](CCN2c2ncccn2)O1`, the cytotoxicity at 10 µM was 15.6%.
The value for `O=c1ccn([C@H]2CCN(Cc3ncc[nH]3)CC[C@@H]2O)c(=O)[nH]1` was 13%; that for `N#Cc1cnc2ccccc2c1N1CCN(CCC(=O)O)CC1` was -1.28%; that for `CN(C)C(=O)C1CN(Cc2ccccn2)CCN(S(C)(=O)=O)C1` (configuration not stated) was 26.9%.
`CN(Cc1cc(Cl)cc2cccnc12)CC1CCN(CCO)CC1`: the cytotoxicity at 10 µM is -5.2%.
The value for `COCCOc1cc(C(=O)N2CC(C)c3ccccc32)ccn1` (configuration not stated) was 2.16%.
Next, `Cc1ccc(N2CCO[C@H]3CN(Cc4ccncc4)C[C@H]32)nn1`: 1.23%.
The value for `CCc1cc(C(=O)N2CCCC(c3[nH]ncc3S(C)(=O)=O)C2)no1` (configuration not stated) was -0.335%; that for `Cc1nc(C(=O)N2CCCN(Cc3cnn(C)c3)CC2)ccc1C#N` was -0.514%.
`CCSc1cc(C(=O)NCC(C)(C)N(C)C)ccn1`: the cytotoxicity at 10 µM is -13.4%.
Next, `CN1CC(=O)N(c2ccsc2)CC12CCN(Cc1nccn1C)C2` (configuration not stated): -0.269%; `CC(C)Cc1noc(CN2CCN(S(C)(=O)=O)CC2)n1`: 5.51%; `NC(=O)C1CCN(C(=O)NC(Cc2ccccc2)C(F)(F)F)CC1` (configuration not stated): -7.72%.
The value for `Cc1ccc2cc(C(=O)N3CCN(S(C)(=O)=O)CC3)[nH]c2c1` was -58.1%.
The value for `O=C(NCCn1ccnc1)N1CCCC1c1ccncc1` (configuration not stated) was -10.9%; that for `CCOc1nnc(CN2CCN(CCOC)C(CC)C2)s1` (configuration not stated) was -5.73%; that for `Cn1cnc2c(N3CCCC3)nc(C3CCNCC3)cc21` was -9.74%.
On to `Cc1cnn(CCNCC(=O)NCCOc2ccccc2)c1`, for which the cytotoxicity at 10 µM was -14%.
Next, `CCCOc1ccc(C(=O)N2C[C@@H](CN3CCCC3)[C@@H](CO)C2)cc1Cl`: -5.84%.
The value for `Cc1c(C(C)NC(=O)Nc2ccc(F)cc2F)cnn1C` (configuration not stated) was -46.2%; that for `CC1CN(C(=O)Nc2cc(C(F)(F)F)c[nH]c2=O)CCO1` (configuration not stated) was 3.44%; that for `C1CN(c2nc3c(c(NC4CC4)n2)CN(CC2CCOC2)CC3)CCO1` (configuration not stated) was -2.22%.
For `O=C1CC(NCc2ccc(Cl)s2)CN1Cc1cccc(F)c1` (configuration not stated), the cytotoxicity at 10 µM is -0.73%.
For the compound `O=S(=O)(N[C@@H]1CCO[C@]2(CCN(CC3CCOCC3)C2)C1)C1CC1`, the cytotoxicity at 10 µM was -142%.
Next, `CN(C(=O)CN1CCc2nn(C)c(=O)cc2C1)c1nccs1`: 10.4%; `CC(C)(C)C(=O)NCCc1cc(N2CCOCC2)nc(NC2CC2)n1`: 6.68%; `CO[C@H]1CCN(S(=O)(=O)c2cn(C)cn2)[C@H]1Cc1ccccc1`: 6.19%.
Next, `O=C(COc1ccccc1)N(Cc1ccncc1)C1CC1`: -46.1%.
As for `O=C(Nc1cc(Cl)ccc1Cl)NC1CCN(C2CCOC2)CC1` (configuration not stated), the cytotoxicity at 10 µM was determined as 6.8%.
Consider `c1nnc(Nc2cncc(C3CCCN3)n2)s1` (configuration not stated), for which the cytotoxicity at 10 µM came to 3.58%.
As for `c1cncc(NCCCNC2CCSC2)c1` (configuration not stated), the cytotoxicity at 10 µM was -3.62%.
Next, `CCC(=O)N1CCC(c2nc3c(c(NC)n2)CN(C)CC3)C1` (configuration not stated): -3.74%; `COCCN1CCC(Cc2cncc(-c3ccc(C(=O)O)cc3)n2)CC1`: -27.6%.
For `N#Cc1ccc(CN2CCCN(CCCn3cncn3)CC2)cc1`, the cytotoxicity at 10 µM is -2.89%.
Next, `CCn1nc(C)cc1C(=O)NCc1noc(C(C)(C)C)n1`: 8.7%; `Cc1cnccc1NCCNC1CCSCC1`: -9.44%.
Turning to `Cc1noc(C2CCN(c3oc(C)nc3C#N)CC2)n1`, the cytotoxicity at 10 µM is -6.32%.
The value for `O=C1COc2ccc(S(=O)(=O)NC3CC3)c3c2N1CCC3` was -16.7%; that for `CCCOc1cc(Cl)c(CN2CCNC(C(=O)NC3CC3)C2)cc1OC` (configuration not stated) was 0.508%; that for `CCN(CC)CC(=O)Nc1ccc(-n2ccc(C(N)=O)n2)cc1` was -6.9%.
For `O=C(c1ccncc1)N1C[C@@H]2CCN(c3cccnc3)C[C@@H]2C1`, the cytotoxicity at 10 µM was -71.5%.
As for `Cc1cn(Cc2ccccc2)nc1N`, the cytotoxicity at 10 µM was -4.66%.
Next, `CSc1ccccc1C(=O)C1CCCN(Cc2ccccn2)C1` (configuration not stated): -6.12%; `CN(Cc1nc2ccccc2c(=O)[nH]1)C1CC(=O)N(C2CC2)C1=O` (configuration not stated): 4.09%; `CCN1C[C@H]2[C@@H](C1)N(S(=O)(=O)c1ccccc1)CC[C@H]2OC`: -75.3%.
Next, `Cc1nc(CN2CCCN(C(=O)CC(C)n3cccc3)CC2)cs1` (configuration not stated): -6.25%; `Cc1ncc(CNCCO)c2cc(C(=O)c3ccc(Br)cc3)oc12`: 15.2%; `Cc1cc(C)n(-c2cccc(NC(=O)N3CCC[C@@H]3CO)c2)n1`: 13.9%.
Next, `Cc1c(C(=O)N2CCC(C(=O)c3nc4ccccc4s3)CC2)cnn1C`: 6.32%; `Nc1ccnc(N2CCCC(CCc3ccccc3)(C(=O)O)C2)n1` (configuration not stated): 3.33%.
Take `COCC1(Nc2nc(C)nc3c2cnn3C)CCCC1`: the cytotoxicity at 10 µM was found to be 37.4%.
For `CC(=O)Nc1c(C)cnn1Cc1cc(F)ccc1F`, the cytotoxicity at 10 µM is 25.3%.
The value for `COC(=O)Cc1cccc(NC(=O)Cc2cc(C)[nH]n2)c1` was -2.45%; that for `O=C(NCCC(=O)N1CCCC1)c1nn(-c2ccccc2F)cc1O` was -13.9%.
The value for `Cc1nc2ccccn2c1CC(=O)N[C@@H]1CCC[C@@H](N2CCCC2)[C@@H]1O` was -5.13%; that for `CN(C)CCN1CC(C(=O)N2CCC(c3cc(=O)[nH]cn3)CC2)CC1=O` (configuration not stated) was -2.34%.
Consider `Cc1[nH]ncc1C(C)NCc1ccc(F)cc1` (configuration not stated), for which the cytotoxicity at 10 µM was found to be 3.28%.
The value for `COCCc1noc(-c2ccc(-c3cc[nH]n3)nc2)n1` was -2.79%; that for `CCc1cn[nH]c1C1CCN(C(=O)c2cccc(O)c2C)CC1` was 2.28%.
The value for `CC(C)c1nccc(CN2CCCC(O)(CN(C)C)C2)n1` (configuration not stated) was 2.89%; that for `COc1ccc(C(=O)NC2CC2)c(OC2CCN(CC3CC3)CC2)c1` was -1.47%; that for `O=C(CCc1ccccn1)N1CCCN(C(=O)CC2CCCC2)CC1` was -0.546%.
